In ChEMBL document CHEMBL1146535, “New manzamine alkaloids with activity against infectious and tropical parasitic diseases from an Indonesian sponge” (J Nat Prod, 2003):
≈ marks a conversion by molar mass, not a printed value. Calls of active or inactive are those of the source. The rule behind the calls is not given here.

Tests used:
[1] = tested on: Mycobacterium tuberculosis; test: Antimycobacterial activity against Mycobacterium tuberculosis H37Rv; format: functional
[2] = tested on: Vero; test: Cytotoxicity against african green monkey Vero cells; format: cell-based; details: chlorocebus sabaeus
[3] = Cytotoxicity against human […] cells; format: functional, cell-based
[4] = Cytotoxicity against mouse MS1 cells; format: cell-based; details: MS-1
[5] = Cytotoxicity against human H116 cells; format: functional, cell-based
[6] = tested on: Leishmania donovani; test: Antileishmanial activity against Leishmania donovani promastigotes expressing luciferase; format: functional, organism-based
In short: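 Transgenic L. donovani promastigote line stably expressing luciferase used as the test organism. Pentamidine and amphotericin B run alongside as reference antileishmanials.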

[7] = tested on: Human immunodeficiency virus 1; test: Antiviral activity against HIV1 in human PBM cells; format: functional, organism-based; details: Human immunodeficiency virus 1, PBMC
[8] = tested on: Plasmodium falciparum; test: Antimalarial activity against Plasmodium falciparum D6; format: functional, organism-based
[9] = tested on: Plasmodium falciparum; test: Antimalarial activity against chloroquine-resistant Plasmodium falciparum W2; format: functional, organism-based
[10] = tested on: HT-29; test: Cytotoxicity against human HT-29 cells; format: functional, cell-based

Structure (SMILES)	MIC [1]	Activity [2]	Activity [6]	Activity [8]	Activity [9]	other results
O=C1CCCN2[C@@H](CC1)C[C@]13CN4CCCC/C=C\CC[C@](O)(C=C(c5nccc6c5[nH]c5c(O)cccc56)C1CC4)[C@H]23 (stereo not given in full) [MANZAMINE F]	2.56 µg/mL (≈ 4.41 µM)	Non-toxic				
O[C@]12C=C(c3nccc4c3[nH]c3ccccc34)C3CCN(CCCC/C=C\CC1)C[C@@]31C[C@]34CC[C@H](CCCN3[C@H]12)O4 (stereo not given in full) [6-Deoxymanzamine X]	1.77 µg/mL (≈ 3.13 µM)	4760 ng/mL				IC50 [3]: 1 µg/mL (≈ 1.77 µM); IC50 [4]: 1 µg/mL (≈ 1.77 µM); IC50 [5]: 0.5 µg/mL (≈ 0.885 µM); IC50 [6]: 3.2 µg/mL (≈ 5.67 µM); IC90 [6]: 7.5 µg/mL (≈ 13.3 µM); EC50 [7]: 1600 nM; IC50 [8]: 1.3 µg/mL (≈ 2.3 µM); IC50 [9]: 1.4 µg/mL (≈ 2.48 µM); IC50 [10]: 0.5 µg/mL (≈ 0.885 µM)
O=C1CCCN2[C@@H]3[C@@]45CN6CCCC/C=C\CC[C@]3(C=C(c3nccc7c3[nH]c3ccccc37)[C@@H]4CC6)O[C@@]2(CC1)C5	128 µg/mL (≈ 227 µM)	Non-toxic	inactive	inactive	inactive	
Oc1ccc2[nH]c3c(C4=C[C@@]5(O)CC/C=C\CCCCN6CC[C@@H]4[C@@]4(C6)C[C@@]67CC[C@@H](CCCN6[C@H]45)O7)nccc3c2c1 [MANZAMINE X]		Non-toxic				IC50 [3]: 5.1 µg/mL (≈ 8.78 µM); IC50 [4]: 5.1 µg/mL (≈ 8.78 µM); IC50 [5]: 5.1 µg/mL (≈ 8.78 µM); IC50 [6]: 5.7 µg/mL (≈ 9.81 µM); IC90 [6]: 11 µg/mL (≈ 18.9 µM); IC50 [8]: 0.95 µg/mL (≈ 1.64 µM); IC50 [9]: 2 µg/mL (≈ 3.44 µM); IC50 [10]: 0.5 µg/mL (≈ 0.861 µM)
Oc1cccc2c1[nH]c1c(C3=C[C@@]4(O)CC/C=C\CCCCN5CC[C@@H]3[C@]3(CC6/C=C\CCCCN6[C@H]34)C5)nccc12 (stereo not given in full)	0.91 µg/mL (≈ 1.61 µM)	1100 ng/mL				EC50 [7]: 4200 nM
O=C(c1c[nH]cn1)c1nccc2c1[nH]c1ccccc12 [DES-N-METHYLXESTOMANZAMINE A]		Non-toxic		inactive	inactive	IC50 [6]: 35 µg/mL (≈ 133 µM); IC90 [6]: > 50 µg/mL
O=C1[C@@H]2CCCCCCN2[C@@H]2[C@]13CN1CCCC/C=C\CC[C@]2(O)C=C(c2nccc4c2[nH]c2ccc(O)cc24)[C@@H]3CC1		Non-toxic	inactive	inactive	inactive	
O=C1CCCN2[C@@H](CC1)C[C@]13CN4CCCC/C=C\CC[C@](O)(C=C(c5nccc6c5[nH]c5ccccc56)C1CC4)[C@H]23 (stereo not given in full) [MANZAMINE E]	3.76 µg/mL (≈ 6.66 µM)	Non-toxic				
c1ccc2c(c1)[nH]c1cnccc12 [NORHARMANE]		Non-toxic	inactive	inactive	inactive	
C1=C(c2nccc3c2[nH]c2ccccc23)[C@@H]2CCN3CCCC/C=C\CC[C@]14O[C@@]15/C=C\CCCCN1[C@@H]4[C@]2(C3)C5 [12,34-OXAMANZAMINE A]		Non-toxic			inactive	
O[C@@H]1CCCN2[C@@H](CC1)C[C@]13CN4CCCC/C=C\CC[C@](O)(C=C(c5nccc6c5[nH]c5ccccc56)[C@@H]1CC4)[C@H]23 [32,33-DIHYDRO-31-HYDROXYMANZAMINE A]		Non-toxic	inactive	inactive	inactive	
O=C1NCCc2c1[nH]c1ccccc21		Non-toxic	inactive	inactive	inactive	
O[C@]12C=C(c3nccc4c3[nH]c3ccccc34)[C@@H]3CCN(CCCC/C=C\CC1)C[C@@]31C[C@@H]3/C=C\CCCCN3[C@H]12 [MANZAMINE A]	1.53 µg/mL (≈ 2.79 µM)	1200 ng/mL				EC50 [7]: 590 nM
OC1=C[C@@]2(O)CC/C=C\CCCCN3CC[C@@H]1[C@]1(C[C@@H]4/C=C\CCCCN4[C@H]12)C3 [IRCINOL A]						IC50 [6]: 0.9 µg/mL (≈ 2.26 µM); IC90 [6]: 1.7 µg/mL (≈ 4.27 µM)
